Measured values as given in publication PMC7894042 (ACS chemical neuroscience, 2020).
Read-outs that look alike come from different tables or passages of the source.

Key:
[1] = Fluorophore characterization: emission spectra in solvents; assay type: physicochemical; settings: fluorometer
How it was run: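 JP-N3 emission spectra were recorded in toluene, acetone, MeOH and H2O. Each spectrum was fitted with a single six-component split pseudo-Voigt curve to give a reference line shape.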

[2] = tested on: Kv2.1 closed state VSD; settings: ref [22], cited from earlier work; for effect on channel opening / gating charge: Kv2.1
[3] = biological target: T1, Kv2.1 channels (Rattus norvegicus, UniProt P15387); settings: values for GxTX are from ref [23], cited from earlier work
T1 sequence (P15387 1-857): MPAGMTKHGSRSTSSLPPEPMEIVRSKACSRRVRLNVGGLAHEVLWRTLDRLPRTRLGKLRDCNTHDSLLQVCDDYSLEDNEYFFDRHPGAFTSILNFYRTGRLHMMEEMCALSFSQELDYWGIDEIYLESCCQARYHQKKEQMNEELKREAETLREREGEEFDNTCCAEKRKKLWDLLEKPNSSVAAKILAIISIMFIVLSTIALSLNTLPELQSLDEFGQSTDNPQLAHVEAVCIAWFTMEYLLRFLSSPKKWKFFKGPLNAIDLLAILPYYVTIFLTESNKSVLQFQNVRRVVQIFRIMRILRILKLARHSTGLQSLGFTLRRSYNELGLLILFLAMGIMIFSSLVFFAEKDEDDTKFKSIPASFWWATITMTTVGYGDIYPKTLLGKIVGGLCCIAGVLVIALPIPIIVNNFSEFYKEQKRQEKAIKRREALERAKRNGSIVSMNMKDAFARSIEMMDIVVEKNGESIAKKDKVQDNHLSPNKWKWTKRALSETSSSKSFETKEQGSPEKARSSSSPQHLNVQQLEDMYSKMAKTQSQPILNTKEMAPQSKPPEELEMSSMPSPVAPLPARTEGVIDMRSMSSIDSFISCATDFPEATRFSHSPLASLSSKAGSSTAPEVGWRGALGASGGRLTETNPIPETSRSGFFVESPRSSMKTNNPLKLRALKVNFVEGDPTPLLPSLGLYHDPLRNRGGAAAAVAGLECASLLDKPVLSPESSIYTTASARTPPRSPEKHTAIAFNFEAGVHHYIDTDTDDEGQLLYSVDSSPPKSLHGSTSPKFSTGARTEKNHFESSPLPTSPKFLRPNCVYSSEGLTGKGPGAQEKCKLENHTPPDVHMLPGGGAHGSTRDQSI

[4] = tested on: mice; settings: injected into mice; no reference or experiment given; cited from earlier work

In the case of [N-]=[N+]=NCc1cc(=O)cc2oc3c4c5c(cc3nc1-2)CCCN5CCC4 [JP-N3, 10-(azidomethyl)-julolidino-phenoxazinone], the “emission peak in MeOH” value ([1]; 200 nM JP-N3, anhydrous MeOH) is reported as 640 nm and the “emission peak in hydrocarbon” value ([1]; 200 nM JP-N3, anhydrous hydrocarbon solvent) is reported as 609 nm.

In the case of Met35Nle guangxitoxin-1E [GxTX], the “effect on channel opening / gating charge” value [2] is given as “inhibiting early, fast gating charge transitions”, the Kd ([3]; 0 mV) is given as 1520 ± 810 nM and the koff ([3]; 0 mV) is given as 38 ± 9 × 10^−3 s^−1. For the same molecule, the kon ([3]; 0 mV) was 2.5 ± 1.2 × 10^−5 s^−1 nM^−1, the Kd ([3]; −100 mV) was 2.55 ± 1.01 nM and the koff ([3]; −100 mV) was 0.84 ± 0.18 × 10^−3 s^−1. For the same molecule, the kon ([3]; −100 mV) was 3.30 ± 1.10 × 10^−4 s^−1 nM^−1.

In the case of “guangxitoxin-1E (EGECGGFWWKCGSGKPACCPKYVCSPKWGLCNFPMP; UniProt P84835 1-36, looked up) [GxTX-1E]”, the “effect on channel opening / gating charge” value [2] is listed as “shifting channel opening to more depolarized potentials”, the “affinity for Kv2.1 closed state VSD relative to its open state” value [2] is listed as 5400 fold and the toxicity [4] is listed as “no toxicity up to 10 mg/kg”.
